Reference: the RNAGym collection of RNA variant scans (doi:10.1038/s41586-018-0170-7)

B1: tRNA (parent)
chain: GUUCCGUUGGCGUAAUGGUAACGCGUCUCCCUCCUAAGGAGAAGACUGCGGGUUCGAGUCCCGUACGGAACG

Variants of: B1
Assay: yeast fitness, log relative to wild type (ln ratio); higher = fitter; tRNA-Arg(CCU), competitive growth, 37 C, 1 M NaCl
Method in brief: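 Fitness is the natural log of a genotype's generation count divided by that of the wild type. A combinatorial library of tRNA-Arg(CCU) variants sat on a HIS3 centromeric plasmid in BY4742 lacking the chromosomal gene, from two independent transformations. Pools grew 4 generations in SC-HIS at 30 °C, then ~6.5 generations (~26.5 h) in SC-HIS 1M NaCl at 37 °C, with three outputs per input. Generations came from OD-scaled log2 output/input frequency, inverse-variance weighted across replicates, with variants counted by 125 bp paired-end Illumina sequencing.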

Row | Variant | yeast fitness (ln)
1 | U2G C46U C66U A70U | -0.00424
2 | G1A C27U A43C C46U C71U | -0.0315
3 | U2G C27U C66A A69G A70G C71U | -0.247
4 | G6A C46U A70U | -0.237
5 | G1A G6A C27U C66A A70U | -0.139
6 | G1A G6A C27U A43C C46U C66A A70U C71U | -0.209
7 | U2G G6A A43C C66A A70U | -0.12
8 | G1A G6A A43C A70U C71U | -0.218
9 | G1A U2C G6U C71U | -0.159
10 | G1A U2C G6A A43C C46U A69G A70G C71U | -0.119
11 | G1A C46U A69G A70G C71U | -0.0298
12 | G1A C46U A69G C71U | -0.00219
13 | C27U A43C | -0.0182
14 | U2G G6U C27U A43C C46U C66U C71U | -0.356
15 | G6A C27U A43C C46U C66A A70U C71U | -0.346
16 | G1A G6U A43C C66U A69G A70U C71U | -0.433
17 | G1A G6A C27U C46U A70G | -0.208
18 | U2C G6A C27U A43C C46U C66A A69G A70G C71U | -0.19
19 | G1A G6U C27U A43C A70G C71U | -0.426
20 | G1A U2G A43C C66U A69G A70U C71U | -0.472
21 | C27U A69G A70G C71U | -0.223
22 | G1A G6U C27U C46U A69G A70G | -0.307
23 | U2G G6U C27U C46U C66U A69G C71U | -0.527
24 | G1A G6A A43C C46U C66A C71U | -0.26

Row | Variant | yeast fitness (ln)
25 | U2G G6A C66U A69G A70G C71U | -0.161
26 | G1A U2C C27U A70U C71U | -0.288
27 | U2G G6A C66A A69G A70U C71U | -0.31
28 | G1A U2G G6U A43C C46U C66U A70G | -0.344
29 | G1A U2G G6U C27U C46U A69G A70G | -0.474
30 | G1A U2C C27U C66U C71U | -0.33
31 | G6U A69G | -0.234
32 | G1A G6U | -0.0886
33 | U2C G6U A43C C46U A69G A70G C71U | -0.149
34 | G6A C27U C46U A70U | -0.144
35 | G1A G6U A43C C46U C66A C71U | -0.0191
36 | G1A C27U C46U C66A A69G A70U | -0.179
37 | C27U A43C C46U A70G | -0.0288
38 | G1A G6U C27U A43C C46U C66A C71U | -0.138
39 | G1A U2G G6A C46U C66U C71U | -0.301
40 | U2C G6A C27U C66U A70G C71U | -0.0401
41 | U2G C27U A70U | -0.0184
42 | G1A U2G G6A A43C C46U A69G A70U C71U | -0.262
43 | U2C C27U A43C A69G A70U | -0.136
44 | C46U A70G | -0.00475
45 | G1A G6U C46U C66U A70G C71U | -0.277
46 | U2C C27U C46U C66A | -0.143
47 | G1A U2C C27U A43C C66A A70U C71U | -0.331
48 | G1A U2C C27U C66U A70G C71U | -0.127

Row | Variant | yeast fitness (ln)
49 | U2C C27U A43C C46U C66U A69G A70G C71U | -0.216
50 | U2G C66U A69G A70U | -0.285
51 | U2C G6U C46U C66A A70U | 0.000469
52 | G1A C46U A70U | -0.0349
53 | G1A G6A C27U A43C C66U C71U | -0.505
54 | G1A U2C G6A C27U A43C C66U A70G C71U | -0.0683
55 | G6A C27U C46U C66U A70G | -0.0516
56 | U2G C27U A43C C66U A70G C71U | -0.331
57 | G6U C27U A43C C46U A70U C71U | -0.336
58 | A43C C66U A70G | -0.0981
59 | G1A G6U A43C C66U C71U | -0.333
60 | G1A U2G C27U C66A A70U C71U | -0.243
61 | G1A G6A C27U C46U C66A A70G | -0.285
62 | G1A C27U C46U C66U A69G C71U | -0.311
63 | U2C A43C C66A | -0.0546
64 | G1A U2G G6A C27U C66U | -0.221
65 | G6U C27U A69G A70G | -0.33
66 | G1A U2G G6U A43C | -0.257
67 | U2G | -0.0125
68 | C66U A70U | -0.0848
69 | U2G G6U C27U C46U C66U A69G A70U | -0.238
70 | U2G G6U C27U C66U A69G A70U | -0.276
71 | U2G A70G | -0.0201
72 | G1A U2G A43C C46U C66A A70U C71U | -0.168

Row | Variant | yeast fitness (ln)
73 | U2C C46U C66U A69G A70G C71U | -0.0462
74 | U2C G6U C46U C66U A70G C71U | -0.0117
75 | U2G G6A C27U A43C C66A A69G A70G | -0.368
76 | G6U C27U C66A A69G C71U | -0.806
77 | G6U C27U C46U C71U | -0.205
78 | U2G G6U C27U A43C C71U | -0.304
79 | G6U C27U A43C C46U A70U | -0.206
80 | U2G G6A C27U A43C C46U A69G A70G | -0.183
81 | U2C G6U C27U C46U A70U | -0.13
82 | U2G C27U A43C C66U A69G C71U | -0.354
83 | U2G G6U C27U C66U A69G | -0.275
84 | U2C A43C A70G | -0.00562
85 | G1A C46U C66U A69G A70U C71U | -0.353
86 | G1A U2G G6U C27U C46U A70U C71U | -0.242
87 | U2G G6A C27U A43C C46U C66A A70G C71U | -0.19
88 | G6A C66U A70U C71U | -0.462
89 | G1A U2C G6U C46U A70U C71U | -0.033
90 | G1A U2G G6A A43C C66U A69G A70U | -0.45
91 | G6U C66A A69G C71U | -0.0488
92 | U2G C46U C66U A70G C71U | -0.115
93 | G1A U2G A43C C66A A70G C71U | -0.333
94 | G6A C66U A69G A70U C71U | -0.447
95 | G1A U2C G6U C27U C46U C66U A70U C71U | -0.284
96 | U2C G6A C27U C66U A70G | -0.0339

Row | Variant | yeast fitness (ln)
97 | G1A U2C C27U C71U | -0.238
98 | G1A U2G G6U C27U C46U C66A A70U | -0.322
99 | C27U A43C C66U A69G | -0.384
100 | G1A U2G C46U C66A A70U C71U | -0.152
101 | G1A C27U A70U | -0.112
102 | U2G G6A A43C C66A C71U | -0.347
103 | G6A A43C C66A A70G C71U | -0.275
104 | G1A U2G G6U C27U A43C C66U A69G A70U | -0.611
105 | U2G G6A C27U C46U C66A A69G A70U | -0.134
106 | G1A U2G G6U A43C C46U C66A A70G C71U | -0.153
107 | U2C G6U C27U A43C C66U A70G | -0.366
108 | U2G A43C C46U C66A A70G | -0.119
109 | G1A G6U C66U A69G A70G C71U | -0.273
110 | G1A U2G C27U A43C C46U A70G | -0.124
111 | G6U C27U C66U A69G C71U | -0.377
112 | U2C C27U A43C C46U C66U C71U | -0.174
113 | G1A U2G G6A A43C C46U A70G | -0.163
114 | U2C G6U C27U C46U C66A A69G A70U C71U | -0.319
115 | G1A A43C C66U A70G | -0.236
116 | G1A G6A A43C C66U A69G C71U | -0.811
117 | U2G C46U C66A A69G A70G C71U | -0.139
118 | U2C C27U A43C C46U C66U A70G | -0.0949
119 | C46U C66A A69G A70U C71U | -0.282
120 | C46U C66A C71U | -0.0724

Row | Variant | yeast fitness (ln)
121 | G6U A70G | -0.221
122 | G1A U2C C66U A70G | -0.297
123 | G6U C27U A43C C66U | -0.227
124 | G1A C27U A43C A69G A70U C71U | -0.406
125 | G1A U2C C27U C46U A70G C71U | -0.0196
126 | U2C G6U C27U A69G A70G | -0.191
127 | G6U C66U A69G A70G C71U | -0.293
128 | G1A U2C G6U C46U C66A A69G A70G | -0.139
129 | G6U A69G C71U | -0.233
130 | G1A U2C C27U A43C C46U A70G | -0.0342
131 | G1A G6U C27U A43C C66A A70G C71U | -0.411
132 | G1A U2G G6U A43C C66U A70G | -0.271
133 | U2G A43C C66A A70G | -0.103
134 | U2G A43C C66A A70U | -0.0996
135 | G6A C27U C66U A70U C71U | -0.312
136 | G6A A69G C71U | -0.134
137 | U2G G6A A69G A70G | -0.139
138 | U2C G6U A43C C46U C66U A70U | -0.123
139 | U2C G6U A43C C46U C66U A70G | -0.0851
140 | U2C G6U A43C C66U A69G A70U | -0.231
141 | U2G C27U C66A A69G C71U | -0.197
142 | G1A U2C G6U C27U C46U C66A A69G A70G C71U | -0.0613
143 | G6U C27U C46U C66U A69G A70G | -0.318
144 | G6A C27U A43C C46U C66A A70U | -0.193

Row | Variant | yeast fitness (ln)
145 | G1A G6A C66U A70U C71U | -0.216
146 | U2C G6U C46U C66U A69G A70U | -0.0758
147 | A43C C66U A69G C71U | -0.436
148 | G1A C27U C46U C66U A70G | -0.157
149 | G1A U2C G6A C46U C66A A69G A70G C71U | -0.172
150 | G1A U2C G6U C27U A43C C66U A69G A70G C71U | -0.117
151 | U2C G6U C27U A43C C46U A69G C71U | -0.187
152 | U2C G6U C27U C46U C66A A70G | -0.0216
153 | G1A G6U C27U A43C A69G A70U | -0.481
154 | G1A G6U C27U A43C A69G A70G | -0.536
155 | G1A U2C C27U C46U A69G A70U | -0.0465
156 | G1A U2G G6U C66U | -0.203
157 | G1A U2G C27U C46U C66U A70G | -0.167
158 | G1A U2G G6A C27U A43C C66U A69G A70U | -0.387
159 | U2G G6A C27U A43C C46U C66A A69G A70U | -0.187
160 | G1A U2G G6U C27U A70G | -0.274
161 | U2C G6U C27U C46U C66U C71U | -0.183
162 | U2G G6U C66A A69G A70G C71U | -0.158
163 | G1A U2G G6A C66A A70U C71U | -0.119
164 | G6U C27U A43C C46U C66U A70U C71U | -0.467
165 | G1A C27U A43C C46U | -0.131
166 | A69G | -0.00462
167 | G1A U2G G6U C46U C66U A70U C71U | -0.722
